This note sets out measurements from ChEMBL document CHEMBL5038600, “Discovery of M-1121 as an Orally Active Covalent Inhibitor of Menin-MLL Interaction Capable of Achieving Complete and Long-Lasting Tumor Regression” (J Med Chem, 2021).

A short description of series [1]: Toxicity in SCID mouse xenografted with human MV4-11 cells assessed as signs of toxicity at 300 mg/kg, po qd administered daily for 15 days. Type of series: organism-based. The following applies: in vivo, 360 h, time 15 day. The procedure, abridged:
(§1)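 Female C.B-17 SCID mice, 5–6 weeks old, implanted subcutaneously in the right flank with 5×10^6 MV4;11 cells in 1:1 Matrigel. Randomized at about 200 mm3. Dosed 300 mg/kg by oral gavage once daily for 15 days in 0.5% MC (400 cP) + 0.2% Tween 80 at 10 mL/kg. Body weight measured daily; caliper volume (0.5×W×W×L) three times weekly.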
For orientation: Xenograft models place foreign cells or tissue in a host animal.

The subject of series [2] is MV4-11. The series can be described thus: Anti-tumor activity against luciferase-tagged human MV4-11 cells xenografted in NCG mouse assessed as induction of CD11b protein in human CD45+ cells at 150 mg/kg, po administered daily for 4 days measured after 48 hrs by qRT-PCR analysis. Type of series: functional, organism-based. Particulars: time 4.0 day, in the assay text read “flow cytometry analysis” for “qRT-PCR analysis”. The gist of the method: (§2)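 Female NCG mice, 5–6 weeks old, given 5×10^6 luciferase-tagged MV4;11 cells IV via tail vein. Randomized at log-phase disease (day 27). Dosed 150 mg/kg oral gavage daily for 4 days in MC/Tween 80 vehicle. Read-outs 48 h after the last dose, five mice per group, mean ± SEM: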

Series [3] concerns the target T1, Menin (Homo sapiens) (UniProt O00255).
T1 sequence (whole entry): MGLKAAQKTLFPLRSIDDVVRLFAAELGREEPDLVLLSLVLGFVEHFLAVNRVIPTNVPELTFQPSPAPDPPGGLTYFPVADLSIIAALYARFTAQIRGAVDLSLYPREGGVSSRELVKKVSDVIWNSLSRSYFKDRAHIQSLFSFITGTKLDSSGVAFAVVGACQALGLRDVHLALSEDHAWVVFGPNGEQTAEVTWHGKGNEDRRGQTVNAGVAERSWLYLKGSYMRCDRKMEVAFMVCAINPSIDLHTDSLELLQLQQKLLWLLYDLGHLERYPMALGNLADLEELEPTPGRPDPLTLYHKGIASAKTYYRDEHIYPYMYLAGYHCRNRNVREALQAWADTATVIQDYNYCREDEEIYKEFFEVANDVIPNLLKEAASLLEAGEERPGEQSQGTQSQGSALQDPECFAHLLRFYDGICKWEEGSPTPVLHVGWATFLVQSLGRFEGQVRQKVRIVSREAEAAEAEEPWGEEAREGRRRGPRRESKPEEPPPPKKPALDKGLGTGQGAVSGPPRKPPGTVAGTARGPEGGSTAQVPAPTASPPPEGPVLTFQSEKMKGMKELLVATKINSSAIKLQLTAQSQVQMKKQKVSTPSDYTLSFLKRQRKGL
The series can be described thus: Binding affinity to recombinant human menin protein assessed as covalent complex formation incubated for 30 mins by LC/MS analysis. More on the design: concentration or dose not given beside the values.

Series [4] in a line: AUC (0 to infinity) in C57BL/6 mouse at 1 mg/kg, iv. Type of series: ADME, organism-based. Further details: time infinity, route intravenous, dose 1 mg/kg. The following applies: in vivo. The procedure, abridged:
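Female C57BL/6 mice, single IV dose of 1 mg/kg given as a solution in 10% NMP, 10% Solutol HS15 and 80% saline. Parameters come from the plasma concentration–time profile.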

Series [5] can be described thus: Toxicity in SCID mouse xenografted with human MV4-11 cells assessed as signs of toxicity at 100 mg/kg, po administered daily for 26 days. The class given is organism-based. Particulars: in vivo, 624 h, time 26 day. The gist of the method:
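Female C.B-17 SCID mice bearing subcutaneous MV4;11 flank tumors (5×10^6 cells with Matrigel 1:1), treated once tumors averaged about 100 mm3. Dosed 100 mg/kg daily by oral gavage for 26 days in 0.5% MC + 0.2% Tween 80 vehicle. Body weight measured daily.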

Series [6] concerns the target T1, Menin (Homo sapiens). Put plainly: Binding affinity to recombinant human menin protein assessed as covalent complex formation incubated for 1 hrs by LC/MS analysis. Further details: concentration or dose not given beside the values. The procedure, abridged:
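Menin (25 mg/mL in 25 mM Tris pH 8.0, 150 mM NaCl, 5 mM DTT) incubated with compound at a 1:1.2 protein:compound molar ratio for 1 h or overnight at 4 °C. Diluted to 1 mg/mL, then reverse-phase C4 LC with a 5–100% MeCN/0.2% formic acid gradient and Q-TOF mass spectrometry to detect the covalent adduct.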

The test system of series [7] is MV4-11. Put plainly: Anti-tumor activity against luciferase-tagged human MV4-11 cells xenografted in NCG mouse assessed as reduction in number of CD45+/CD33+ cells at 150 mg/kg, po administered daily for 4 days measured after 48 hrs by flow cytometry. The class given is functional, organism-based. Particulars: time 4.0 day. The gist of the method:
as §2

Series [8] in a line: Protein binding in rat plasma at 1 uM incubated for 5 hrs by liquid chromatography-tandem mass spectrometry. The class given is ADME, cell-free. The procedure, abridged: (§3)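 Equilibrium dialysis: plasma spiked at 1 μM against dialysis buffer, shaken 5 h at 37 °C, with warfarin and quinidine (1 μM) as controls. Samples matrix-matched, quenched with acetonitrile containing imipramine internal standard, and analysed by LC-MS/MS. Percent bound computed from peak area ratios.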

Series [9] relates to MV4-11. The series can be described thus: Anti-tumor activity against human MV4-11 cells xenografted in SCID mouse assessed as tumor regrowth at 300 mg/kg, po qd administered daily for 15 days. The class given is functional, organism-based. Particulars: time 15.0 day. The procedure, abridged:
as §1

The test system of series [10] is MV4-11. Put plainly: Anti-tumor activity against luciferase-tagged human MV4-11 cells xenografted in NCG mouse assessed as decreased intensity of whole body bioluminescence signal at 150 mg/kg, po administered daily for 4 days measured after 48 hrs by bioluminescence analysis. Type of series: functional, organism-based. The following applies: time 4.0 day. The gist of the method:
as §2

Series [11] concerns K562. Put plainly: Anti-proliferative activity against human K562 cells harboring MLL wild-type protein assessed as cell growth inhibition measured after 4 days by Cell Titre Glo Luminescent Cell viability assay. The following applies: K562, 96 h. Type of series: functional, cell-based. The procedure, abridged: (§4)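 Leukemia lines plated in triplicate in RPMI 1640 at 37 °C, 5% CO2. 9-point dose response from 10 μM top concentration with 1:3 serial dilutions, 0.1% DMSO final; DMSO vehicle control column. Cellular ATP read by CellTiter-Glo at day 0 and after 4 days. Averages from three independent experiments.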

The nature of series [12]: GSH reactivity in pH 7.4 assessed as conjugation half life at pH 7.4. The class given is physicochemical.
Series [13] deals with MEG-01. The series can be described thus: Anti-proliferative activity against human MEG-01 cells harboring MLL wild-type protein assessed as cell growth inhibition measured after 4 days by Cell Titre Glo Luminescent Cell viability assay. Type of series: functional, cell-based. Particulars: MEG-01, 96 h. The gist of the method:
as §4

Series [14] deals with HL-60. The series can be described thus: Anti-proliferative activity against human HL-60 cells harboring MLL wild-type protein assessed as cell growth inhibition measured after 4 days by Cell Titre Glo Luminescent Cell viability assay. The class given is functional, cell-based. Particulars: HL-60, 96 h. The procedure, abridged:
as §4

In series [15] the test system is MV4-11. The series can be described thus: Suppression of HOXA9 gene expression in human MV4-11 cells at 10 nM measured after 24 hrs by qRT-PCR analysis. The class given is functional, cell-based.
For series [16], the system named is SEM cells. The series can be described thus: Anti-proliferative activity against human SEM cells harboring MLL/AF4 fusion protein assessed as cell growth inhibition measured after 4 days by Cell Titre Glo Luminescent Cell viability assay. The following applies: 96 h. The class given is functional, cell-based. The procedure, abridged:
as §4

Series [17] is described as follows: AUC (0 to infinity) in C57BL/6 mouse at 5 mg/kg, po. Type of series: ADME, organism-based. Further details: route oral, time infinity, dose 5 mg/kg. The following applies: in vivo. The procedure, abridged: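 Female C57BL/6 mice, single oral dose of 5 mg/kg in 0.5% methyl cellulose + 0.2% Tween 80 (w/w). Bioavailability is calculated against the 1 mg/kg IV arm.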

Series [18] can be described thus: Protein binding in mouse plasma at 1 uM incubated for 5 hrs by liquid chromatography-tandem mass spectrometry. Type of series: ADME, cell-free. The gist of the method:
as §3

The nature of series [19]: Protein binding in human plasma at 1 uM incubated for 5 hrs by liquid chromatography-tandem mass spectrometry. The class given is ADME, cell-free. The procedure, abridged:
as §3

pIC50: −log10 of the molar value. Active and inactive are the calls of the source. The rule behind the calls is not given here.

For `C=CC(=O)N1C[C@@H]2C[C@H]1CN2S(=O)(=O)c1ccc(N2CC(CN3CCC([C@@](CN4CCC4)(c4cccc(F)c4)[C@H]4CCC[C@@H]4NC(=O)OC)CC3)(OC)C2)cc1`, the Activity entry in series [1] was “Non-Toxic”; in series [3], 59%; in series [5] it was “Non-Toxic”; in [6], 66%. Besides, the result in series [2], in series [7], in series [9] and in [10] was Active. Also, the AUC(0-inf) – broadly, the area under the concentration-time curve extrapolated to infinity – in series [4] was 17600 ng·h/mL; in [17], 43600 ng·h/mL. For the same compound, the results for the PPB in series [8], in [18] and in series [19] were 87.5%, 99.3% and 90.7%, respectively. In addition, the pIC50 (commonly the IC50 on a negative log10 scale, so that one unit is a factor of ten) in series [11] was less than 5.00; in series [13], less than 5.00; in [14], less than 5.00; in series [16], 7.29. In series [12], the t1/2 turned out to be 1.48 h. In addition, the inhibition result in series [15] was “Active”.
